In ChEMBL document CHEMBL5724801, “EUbOPEN Chemogenomics Library - Multiplex” (2024):
Several values for one entry are separate records, joined by “and”; a condition that tells them apart may be missing. Equal entries are not always repeated.

Test system: Fibroblast
Experiment: Multiplex assay against human fibroblast
Format: toxicity, cell-based
Procedure, shortened: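 Four dyes were applied at seeding to live cells: Hoechst33342, BioTracker Green Microtubule Cytoskeleton Dye, MitoTracker Red and Annexin V Alexa Fluor 680. Imaging after compound addition used a CQ1 microscope at 37°C and 5% CO2. CellPathfinder machine-learning gating then sorted cells into Hoechst high-intensity objects or normal cells, normal cells into healthy, pyknosed or fragmented nuclei, and pyknosed cells into mitotic or apoptotic, with tubulin, mitochondrial-mass and membrane-permeability phenotypes given as per cents of healthy-nucleus cells.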

[1] = 12 h, 1 µM, compound concentration 1 uM
[2] = 12 h, 10 µM, compound concentration 10 uM
[3] = 24 h, 1 µM, compound concentration 1 uM
[4] = 24 h, 10 µM, compound concentration 10 uM
[5] = 48 h, 1 µM, compound concentration 1 uM
[6] = 48 h, 10 µM, compound concentration 10 uM

## COc1ccc(-n2c(C)c([N+](=O)[O-])c3ccc(O)cc32)cc1
[1]
  Population Apoptotic (%): 18% and 14.29%
  Population Fragmented Nuclei (%): 8.91% and 3.57%
  Population Healthy Nuclei (%): 66.34% and 79.76%
  Population Hoechst High Intensity Objects (%): 0%
  Population Membrane Permeable-Phenotype (%): 5.97% and 4.48%
  Population Mitochondria Different-Phenotype (%): 7.46%
  Population Mitotic Cells (%): 82% and 85.71%
  Population Normal (%): 100%
  Population Pyknosed Nuclei (%): 24.75% and 16.67%
  Population Tubulin-Different-Phenotype (%): 13.43% and 18.66%
  Total Cell Count: 202 and 168
[2]
  Population Apoptotic (%): 17.65% and 23.08%
  Population Fragmented Nuclei (%): 6.97% and 4.59%
  Population Healthy Nuclei (%): 67.66% and 77.52%
  Population Hoechst High Intensity Objects (%): 0%
  Population Membrane Permeable-Phenotype (%): 5.15% and 4.73%
  Population Mitochondria Different-Phenotype (%): 6.62% and 11.24%
  Population Mitotic Cells (%): 82.35% and 76.92%
  Population Normal (%): 100%
  Population Pyknosed Nuclei (%): 25.37% and 17.89%
  Population Tubulin-Different-Phenotype (%): 14.71% and 28.4%
  Total Cell Count: 201 and 218
[3]
  Population Apoptotic (%): 9.52% and 17.86%
  Population Fragmented Nuclei (%): 11.01% and 2.84%
  Population Healthy Nuclei (%): 69.72% and 81.25%
  Population Hoechst High Intensity Objects (%): 0%
  Population Membrane Permeable-Phenotype (%): 4.61% and 4.2%
  Population Mitochondria Different-Phenotype (%): 3.29% and 5.59%
  Population Mitotic Cells (%): 90.48% and 82.14%
  Population Normal (%): 100%
  Population Pyknosed Nuclei (%): 19.27% and 15.91%
  Population Tubulin-Different-Phenotype (%): 10.53% and 19.58%
  Total Cell Count: 218 and 176
[4]
  Population Apoptotic (%): 15.38% and 16.67%
  Population Fragmented Nuclei (%): 4.88% and 5%
  Population Healthy Nuclei (%): 76.1% and 84.09%
  Population Hoechst High Intensity Objects (%): 0%
  Population Membrane Permeable-Phenotype (%): 3.85% and 2.7%
  Population Mitochondria Different-Phenotype (%): 8.33% and 6.49%
  Population Mitotic Cells (%): 84.62% and 83.33%
  Population Normal (%): 100%
  Population Pyknosed Nuclei (%): 19.02% and 10.91%
  Population Tubulin-Different-Phenotype (%): 15.38% and 20.54%
  Total Cell Count: 205 and 220
[5]
  Population Apoptotic (%): 26.32% and 22.22%
  Population Fragmented Nuclei (%): 9.8% and 4.74%
  Population Healthy Nuclei (%): 82.45% and 85.79%
  Population Hoechst High Intensity Objects (%): 0%
  Population Membrane Permeable-Phenotype (%): 0% and 1.84%
  Population Mitochondria Different-Phenotype (%): 9.41% and 2.45%
  Population Mitotic Cells (%): 73.68% and 77.78%
  Population Normal (%): 100%
  Population Pyknosed Nuclei (%): 7.76% and 9.47%
  Total Cell Count: 245 and 190
[6]
  Population Apoptotic (%): 28.57% and 38.89%
  Population Fragmented Nuclei (%): 7.73% and 4.61%
  Population Healthy Nuclei (%): 85.51% and 78.8%
  Population Hoechst High Intensity Objects (%): 0%
  Population Membrane Permeable-Phenotype (%): 3.39% and 7.02%
  Population Mitochondria Different-Phenotype (%): 10.17% and 5.85%
  Population Mitotic Cells (%): 71.43% and 61.11%
  Population Normal (%): 100%
  Population Pyknosed Nuclei (%): 6.76% and 16.59%
  Population Tubulin-Different-Phenotype (%): 10.17% and 28.07%
  Total Cell Count: 207 and 217

## O=C1c2c(Br)c(Br)c(Br)c(Br)c2C(=O)N1c1ncc[nH]1
[1]
  Population Apoptotic (%): 13.21% and 28%
  Population Fragmented Nuclei (%): 9.34% and 7.04%
  Population Healthy Nuclei (%): 61.54% and 81.22%
  Population Hoechst High Intensity Objects (%): 0%
  Population Membrane Permeable-Phenotype (%): 4.46% and 1.16%
  Population Mitochondria Different-Phenotype (%): 9.82% and 9.25%
  Population Mitotic Cells (%): 86.79% and 72%
  Population Normal (%): 100%
  Population Pyknosed Nuclei (%): 29.12% and 11.74%
  Population Tubulin-Different-Phenotype (%): 16.96% and 14.45%
  Total Cell Count: 182 and 213
[2]
  Population Apoptotic (%): 10.81% and 15.56%
  Population Fragmented Nuclei (%): 9.5% and 3.32%
  Population Healthy Nuclei (%): 69.83% and 75.36%
  Population Hoechst High Intensity Objects (%): 0%
  Population Membrane Permeable-Phenotype (%): 6.4% and 1.89%
  Population Mitotic Cells (%): 89.19% and 84.44%
  Population Normal (%): 100%
  Population Pyknosed Nuclei (%): 20.67% and 21.33%
  Population Tubulin-Different-Phenotype (%): 10.4% and 27.67%
  Total Cell Count: 179 and 211
[3]
  Population Fragmented Nuclei (%): 11.34% and 5.44%
  Population Healthy Nuclei (%): 70.62% and 82.01%
  Population Hoechst High Intensity Objects (%): 0%
  Population Membrane Permeable-Phenotype (%): 5.84% and 4.08%
  Population Mitochondria Different-Phenotype (%): 7.3% and 2.55%
  Population Mitotic Cells (%): 91.43% and 60%
  Population Normal (%): 100%
  Population Pyknosed Nuclei (%): 18.04% and 12.55%
  Population Tubulin-Different-Phenotype (%): 16.06% and 11.73%
  Total Cell Count: 194 and 239
[4]
  Population Apoptotic (%): 11.11% and 20%
  Population Fragmented Nuclei (%): 13.13% and 3.29%
  Population Healthy Nuclei (%): 73.23% and 84.98%
  Population Hoechst High Intensity Objects (%): 0%
  Population Membrane Permeable-Phenotype (%): 3.45% and 5.52%
  Population Mitochondria Different-Phenotype (%): 4.14% and 7.18%
  Population Mitotic Cells (%): 88.89% and 80%
  Population Normal (%): 100%
  Population Pyknosed Nuclei (%): 13.64% and 11.74%
  Population Tubulin-Different-Phenotype (%): 11.72% and 23.2%
  Total Cell Count: 198 and 213
[5]
  Population Fragmented Nuclei (%): 10% and 10.04%
  Population Healthy Nuclei (%): 84.21% and 84.56%
  Population Hoechst High Intensity Objects (%): 0%
  Population Membrane Permeable-Phenotype (%): 0.62% and 1.83%
  Population Mitotic Cells (%): 63.64% and 92.86%
  Population Normal (%): 100%
  Population Pyknosed Nuclei (%): 5.79% and 5.41%
  Population Tubulin-Different-Phenotype (%): 6.88% and 17.81%
  Total Cell Count: 190 and 259
[6]
  Population Fragmented Nuclei (%): 12.8% and 3.12%
  Population Healthy Nuclei (%): 85.31% and 89.29%
  Population Hoechst High Intensity Objects (%): 0%
  Population Membrane Permeable-Phenotype (%): 1.11% and 2%
  Population Normal (%): 100%
  Population Pyknosed Nuclei (%): 1.9% and 7.59%
  Total Cell Count: 211 and 224

## CN(C)Cc1cccc(NC(=C2C(=O)Nc3cc(C(N)=O)ccc32)c2ccccc2)c1
[1]
  Population Apoptotic (%): 0% and 16.22%
  Population Fragmented Nuclei (%): 12% and 11.4%
  Population Healthy Nuclei (%): 66.67% and 69.43%
  Population Hoechst High Intensity Objects (%): 0%
  Population Membrane Permeable-Phenotype (%): 4% and 2.99%
  Population Mitochondria Different-Phenotype (%): 10% and 8.21%
  Population Mitotic Cells (%): 100% and 83.78%
  Population Normal (%): 100%
  Population Pyknosed Nuclei (%): 21.33% and 19.17%
  Population Tubulin-Different-Phenotype (%): 20% and 13.43%
  Total Cell Count: 150 and 193
[2]
  Population Apoptotic (%): 29.55% and 27.03%
  Population Healthy Nuclei (%): 68.3% and 82.06%
  Population Hoechst High Intensity Objects (%): 0%
  Population Membrane Permeable-Phenotype (%): 9.39% and 4.65%
  Population Mitochondria Different-Phenotype (%): 16.57% and 13.49%
  Population Mitotic Cells (%): 70.45% and 72.97%
  Population Normal (%): 100%
  Population Pyknosed Nuclei (%): 16.6% and 14.12%
  Population Tubulin-Different-Phenotype (%): 48.62% and 53.95%
  Total Cell Count: 265 and 262
[3]
  Population Apoptotic (%): 23.81% and 25%
  Population Fragmented Nuclei (%): 7.65% and 8.11%
  Population Healthy Nuclei (%): 80% and 81.08%
  Population Hoechst High Intensity Objects (%): 0%
  Population Membrane Permeable-Phenotype (%): 4.41% and 2%
  Population Mitochondria Different-Phenotype (%): 5.15% and 6.67%
  Population Mitotic Cells (%): 76.19% and 75%
  Population Normal (%): 100%
  Population Pyknosed Nuclei (%): 12.35% and 10.81%
  Population Tubulin-Different-Phenotype (%): 8.82% and 14.67%
  Total Cell Count: 170 and 185
[4]
  Population Apoptotic (%): 16.28% and 31.25%
  Population Fragmented Nuclei (%): 12.59% and 7.12%
  Population Healthy Nuclei (%): 71.94% and 80.9%
  Population Hoechst High Intensity Objects (%): 0%
  Population Membrane Permeable-Phenotype (%): 5.5% and 3.24%
  Population Mitochondria Different-Phenotype (%): 9% and 14.35%
  Population Mitotic Cells (%): 83.72% and 68.75%
  Population Normal (%): 100%
  Population Pyknosed Nuclei (%): 15.47% and 11.99%
  Population Tubulin-Different-Phenotype (%): 48.5% and 61.11%
  Total Cell Count: 278 and 267
[5]
  Population Apoptotic (%): 40% and 44.44%
  Population Fragmented Nuclei (%): 11.24% and 9.23%
  Population Healthy Nuclei (%): 83.15% and 76.92%
  Population Hoechst High Intensity Objects (%): 0%
  Population Membrane Permeable-Phenotype (%): 1.35% and 5.33%
  Population Mitotic Cells (%): 60% and 55.56%
  Population Normal (%): 100%
  Population Pyknosed Nuclei (%): 5.62% and 13.85%
  Population Tubulin-Different-Phenotype (%): 8.11% and 15.33%
  Total Cell Count: 178 and 195
[6]
  Population Apoptotic (%): 47.37% and 60%
  Population Healthy Nuclei (%): 76.72% and 86.82%
  Population Hoechst High Intensity Objects (%): 0%
  Population Membrane Permeable-Phenotype (%): 5.06% and 5.36%
  Population Mitochondria Different-Phenotype (%): 6.23% and 7.14%
  Population Mitotic Cells (%): 52.63% and 40%
  Population Normal (%): 100%
  Population Pyknosed Nuclei (%): 5.67% and 7.75%
  Population Tubulin-Different-Phenotype (%): 40.86% and 67.41%
  Total Cell Count: 335 and 258
